The results in this text go back to ChEMBL document CHEMBL1143078, “Synthesis and anti-Helicobacter pylori activity of 5-(nitroaryl)-1,3,4-thiadiazoles with certain sulfur containing alkyl side chain” (Bioorg Med Chem Lett, 2008).

What is called MIC is the lowest concentration found to suppress growth. Read a high MIC as weaker potency. What is called IC50 is the concentration that inhibits the measured activity by half. Read a low IC50 as greater potency.

The test system of assay [1] is Helicobacter pylori. The assay can be described thus: Antibacterial activity against metronidazole-sensitive Helicobacter pylori assessed as inhibition zone diameter at 8 ug/disk after 3-5 days by paper disk diffusion assay. The class given is functional. The method in brief: (§1)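 Filter-paper disk diffusion (6 mm disks), with the compound applied in 40 µL methanol and dried. Disks placed on Mueller–Hinton agar with 7% defibrinated horse blood, inoculated with 48 h H. pylori clinical-isolate suspension at 2 McFarland (10^7-10^8 CFU/mL). Incubated 3–5 days at 37 °C microaerophilically (5% O2, 15% CO2, 80% N2). Mean inhibition-zone diameter (mm) from triplicates.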
Background: A growth-free zone around the sample is the usual read-out of agar diffusion tests.

Assay [2] deals with Helicobacter pylori. The assay can be described thus: Antibacterial activity against Helicobacter pylori isolate assessed as inhibition zone diameter at 32 ug/disk after 3-5 days by paper disk diffusion assay. The format is functional. The essentials: as §1
Assay [3] has as its system Helicobacter pylori. Kind of assay: Antibacterial activity against metronidazole-resistant Helicobacter pylori assessed as inhibition zone diameter at 32 ug/disk after 3-5 days by paper disk diffusion assay. The format is functional. The essentials:
(§2)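 Filter paper disks (6 mm) loaded with compound in 40 μL methanol, dried, placed on Mueller–Hinton agar with 7% defibrinated horse blood pre-inoculated with H. pylori suspension (2 McFarland, 10⁷-10⁸ CFU/mL; 48 h cultures checked for coccoid forms); incubated microaerophilically (5% O2, 15% CO2, 80% N2) at 37 °C for 3–5 days; mean inhibition zone diameter (mm) of triplicates.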

Assay [4] has as its system Helicobacter pylori. The assay can be described thus: Antibacterial activity against Helicobacter pylori isolate assessed as inhibition zone diameter at 2 ug/disk after 3-5 days by paper disk diffusion assay. The class given is functional. The essentials: as §1
The next assay relates to Aspergillus niger. The assay can be described thus: Antifungal activity against Aspergillus niger PTCC 5012 after 72 hrs by agar dilution method. The format is functional. The method in brief: (§3)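 Agar dilution on Sabouraud dextrose agar. Compound stocks in DMSO. Inocula about 10^5 CFU/mL from log-phase broth cultures. Plates run in triplicate at 30 °C: about 24–48 h for yeasts, about 72 h for moulds, about 168 h for dermatophytes. MIC is the lowest concentration with no visible growth on the plate.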
On the technique in general: Agar dilution tests growth on a series of plates holding different concentrations.

Assay [5] relates to Helicobacter pylori. The assay can be described thus: Antibacterial activity against Helicobacter pylori isolate assessed as inhibition zone diameter at 1 ug/disk after 3-5 days by paper disk diffusion assay. The format is functional. The method in brief:
as §1

Assay [6] relates to Helicobacter pylori. The assay can be described thus: Antibacterial activity against Helicobacter pylori isolate assessed as inhibition zone diameter at 16 ug/disk after 3-5 days by paper disk diffusion assay. The class given is functional. The essentials:
as §1

The test system of another assay is Staphylococcus aureus. The assay can be described thus: Antibacterial activity against Staphylococcus aureus ATCC 6538P after 18 hrs by serial dilution method. The class given is functional. The method in brief: (§4)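 Agar dilution MIC. Compound stock diluted with water, then serially doubled in melted Mueller–Hinton agar to 64, 32, 16 and 8 µg/mL. Plates inoculated with 1-5 × 10^4 CFU and incubated 18 h at 37 °C. MIC is the lowest concentration giving no visible growth.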

Assay [7] relates to Helicobacter pylori. Kind of assay: Antibacterial activity against Helicobacter pylori isolate assessed as inhibition zone diameter at 8 ug/disk after 3-5 days by paper disk diffusion assay. The format is functional. The method in brief: as §1
Another assay concerns Escherichia coli. Kind of assay: Antibacterial activity against Escherichia coli ATCC 8739 after 18 hrs by serial dilution method. The class given is functional. Conditions: ATCC 8739, 18 h. The method in brief:
as §4

Assay [8] concerns Helicobacter pylori. Kind of assay: Antibacterial activity against metronidazole-resistant Helicobacter pylori assessed as inhibition zone diameter at 16 ug/disk after 3-5 days by paper disk diffusion assay. The format is functional. The essentials:
as §2

The test system of the next assay is Saccharomyces cerevisiae. The assay can be described thus: Antifungal activity against Saccharomyces cerevisiae PTCC 5177 after 72 hrs by agar dilution method. The class given is functional.
Assay [9] deals with Helicobacter pylori. The assay can be described thus: Antibacterial activity against Helicobacter pylori isolate assessed as inhibition zone diameter at 0.5 ug/disk after 3-5 days by paper disk diffusion assay. The format is functional. The method in brief: as §1
The subject of assay [10] is Helicobacter pylori. Kind of assay: Antibacterial activity against metronidazole-sensitive Helicobacter pylori assessed as inhibition zone diameter at 32 ug/disk after 3-5 days by paper disk diffusion assay. The class given is functional. The essentials: as §1
The next assay relates to Klebsiella pneumoniae. The assay can be described thus: Antibacterial activity against Klebsiella pneumoniae ATCC 10031 after 18 hrs by serial dilution method. The format is functional. The note with it: ATCC 10031, 18 h. The essentials:
as §4

Assay [11] relates to Helicobacter pylori. The assay can be described thus: Antibacterial activity against metronidazole-resistant Helicobacter pylori assessed as inhibition zone diameter at 8 ug/disk after 3-5 days by paper disk diffusion assay. The class given is functional. The essentials: as §2
For assay [12], the system named is Helicobacter pylori. The assay can be described thus: Antibacterial activity against metronidazole-sensitive Helicobacter pylori assessed as inhibition zone diameter at 16 ug/disk after 3-5 days by paper disk diffusion assay. The format is functional. The essentials:
as §2

The subject of assay [13] is Helicobacter pylori. The assay can be described thus: Antibacterial activity against Helicobacter pylori isolate assessed as inhibition zone diameter at 4 ug/disk after 3-5 days by paper disk diffusion assay. The format is functional. The method in brief:
as §1

Assay [14] is described as follows: Cytotoxicity against mouse NIH/3T3 cells after 72 hrs by MTT assay. The format is cell-based. Conditions: NIH3T3, 72 h. The method in brief: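 NIH/3T3 mouse fibroblasts in exponential phase trypsinized and seeded at 5×10^4 cells/mL, then given serially diluted compound in triplicate and incubated 72 h. MTT (5 mg/mL solution) added for 1 h, formazan dissolved in DMSO, absorbance read at 492 nm. IC50 calculated from dose-response curves versus untreated controls, as mean ± SD of triplicates.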
(Tetrazolium dyes change colour on reduction, which living cells bring about.)

A further assay deals with Nannizzia gypsea. The assay can be described thus: Antifungal activity against Microsporum gypseum PTCC 5070 after […] by agar dilution method. The format is functional. The method in brief:
as §3

The subject of another assay is Candida albicans. The assay can be described thus: Antifungal activity against Candida albicans PTCC 5027 after 72 hrs by agar dilution method. The format is functional.
Assay [15] concerns Staphylococcus epidermidis. The assay can be described thus: Antibacterial activity against Staphylococcus epidermidis ATCC 12228 after 18 hrs by serial dilution method. The format is functional. The note with it: ATCC 12228, 18 h. The essentials:
as §4

Converted amounts (≈) assume the structure as drawn.

Take `CCSCCSc1nnc(-c2ncc([N+](=O)[O-])n2C)s1`: the Activity in the assay with Helicobacter pylori [1] was 32 mm; with Helicobacter pylori [2], 42.6 mm; with Helicobacter pylori [3], 59 mm; with Helicobacter pylori [4] it was 19.5 mm; in the assay with Helicobacter pylori [5], 15 mm; in the assay with Helicobacter pylori [6] it was 36.5 mm. For the same molecule, the Activity in the assay on Helicobacter pylori [7] came to 31.7 mm; in the assay on Helicobacter pylori [8], 47 mm; in the assay on Helicobacter pylori [9], 12.2 mm; in the assay with Helicobacter pylori [10], 48 mm; with Helicobacter pylori [11], 35 mm; in the assay on Helicobacter pylori [12], 37 mm. Also, the Activity in the assay with Helicobacter pylori [13] is on record as 25.4 mm. Further, the MIC with Aspergillus niger, against Staphylococcus aureus, with Escherichia coli, against Saccharomyces cerevisiae, against Klebsiella pneumoniae and in the assay on Nannizzia gypsea was > 32 µg/mL throughout. For the same molecule, the MIC with Candida albicans was > 32 µg/mL; in assay [15] it was 32 µg/mL (≈ 96.5 µM). Half-maximal inhibition in assay [14] (IC50) required 61.5 µg/mL (≈ 186 µM).
As for `CCSCCSc1nnc(-c2ccc([N+](=O)[O-])o2)s1`, the Activity in the assay on Helicobacter pylori [1] is reported as 22 mm; with Helicobacter pylori [2] it was 34.9 mm; in the assay with Helicobacter pylori [3] it was 28 mm; in the assay with Helicobacter pylori [4], 16.4 mm; in the assay on Helicobacter pylori [5] it was 11.1 mm; in the assay on Helicobacter pylori [6] it was 30.7 mm. In addition, the Activity is recorded as 28.3 mm in the assay on Helicobacter pylori [7]; 21 mm in the assay on Helicobacter pylori [8]; 6 mm in the assay with Helicobacter pylori [9]; 42 mm with Helicobacter pylori [10]; 16 mm with Helicobacter pylori [11]; 31 mm in the assay on Helicobacter pylori [12]. The Activity with Helicobacter pylori [13] is given as 21.5 mm. The MIC in the assay with Aspergillus niger, in the assay with Staphylococcus aureus, with Escherichia coli, against Saccharomyces cerevisiae, against Klebsiella pneumoniae and with Nannizzia gypsea was > 32 µg/mL in each case. Moreover, the figures for the MIC (in the assay on Candida albicans; in assay [15]) were > 32 µg/mL and 32 µg/mL (≈ 101 µM), respectively. Besides, the IC50 in assay [14] amounted to 5 µg/mL (≈ 15.8 µM).
